organism: Homo sapiens; assay: Selectivity ratio of IC50 for human geranylgeranyltransferase-1 to IC50 for human farnesyltransferase

| Compound | Selectivity ratio |
| --- | --- |
| Cn1cnc(S(=O)(=O)N(CCN(Cc2cncn2C)c2ccc(C#N)cc2)CC2CC2)c1 | > 17 |
| Cn1cnc(S(=O)(=O)N(Cc2ccccc2)[C@H]2CC[C@@H](N(Cc3cncn3C)c3ccc(C#N)cc3)C2)c1 (racemic) | > 15 |
| Cn1cnc(S(=O)(=O)N(CCN(Cc2cncn2C)c2ccc(C#N)cc2)CC2CCCCC2)c1 | 8.8 |
| Cn1cnc(S(=O)(=O)N(CCN(Cc2cncn2C)c2ccc(-c3ccccc3)cc2)Cc2ccccc2)c1 | 0.7 |
| CCCS(=O)(=O)N(CCN(Cc1cncn1C)c1ccc(C#N)cc1)Cc1ccccc1 | 85 |
| Cn1cnc(S(=O)(=O)N(CCN(Cc2cncn2C)c2ccc(C(=O)OC(C)(C)C)cc2)Cc2ccccc2)c1 | 0.9 |
| Cn1cnc(S(=O)(=O)N(CCN(Cc2cncn2C)c2ccc(C#N)cc2)Cc2cccs2)c1 | 2.6 |
| Cn1cnc(S(=O)(=O)N(CCN(Cc2cncn2C)c2ccc(C#N)cc2)Cc2ccc(-c3ccccc3)cc2)c1 | 4.3 |

The next lines start with the values.

| Selectivity ratio | Compound |
| --- | --- |
| 18 | Cn1cnc(S(=O)(=O)N(CCN(Cc2cncn2C)c2ccc(C#N)cc2)Cc2ccc(C#N)cc2)c1 |
| 2 | Cn1cncc1CN(CCN(CC1CCCCC1)S(=O)(=O)c1ccccn1)c1ccc(C#N)cn1 |
| 200 | Cn1cncc1CN(CCN(Cc1ccccc1)S(=O)(=O)c1cccs1)c1ccc(C#N)cc1 |
| 333 | Cn1cncc1CN(CCN(Cc1ccccc1)S(=O)(=O)c1cccc2cccnc12)c1ccc(C#N)cc1 |

target: Protein farnesyltransferase (Homo sapiens, UniProt P49354+P49356); assay: Inhibition of human farnesyltransferase assessed as incorporation of [3H]FPP into H-Ras-CVLS; assay type: protein-complex assay
Method in brief: (§1)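 In vitro radiometric assay measuring transfer of [3H]FPP (FTase) or [3H]GGPP (GGTase-I) onto recombinant H-Ras-CVLS or H-Ras-CVLL, respectively.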

| Compound | IC50 [µM] |
| --- | --- |
| Cn1cnc(S(=O)(=O)N(CCN(Cc2cncn2C)c2ccc(C#N)cc2)CC2CC2)c1 | 0.59 |
| Cn1cnc(S(=O)(=O)N(Cc2ccccc2)[C@H]2CC[C@@H](N(Cc3cncn3C)c3ccc(C#N)cc3)C2)c1 (racemic) | 0.65 |
| Cn1cnc(S(=O)(=O)N(CCN(Cc2cncn2C)c2ccc(C#N)cc2)CC2CCCCC2)c1 | 0.06 |
| Cn1cnc(S(=O)(=O)N(CCN(Cc2cncn2C)c2ccc(-c3ccccc3)cc2)Cc2ccccc2)c1 | 6.85 |
| Cn1cnc(S(=O)(=O)N(CCN(Cc2cncn2C)c2ccc(C(=O)OC(C)(C)C)cc2)Cc2ccccc2)c1 | 5.4 |
| Cn1cnc(S(=O)(=O)N(CCN(Cc2cncn2C)c2ccc(C#N)cc2)Cc2cccs2)c1 | 2.3 |
| Cn1cnc(S(=O)(=O)N(CCN(Cc2cncn2C)c2ccc(C#N)cc2)Cc2ccc(-c3ccccc3)cc2)c1 | 1.7 |

More lines, now with the values ahead:

| IC50 [µM] | Compound |
| --- | --- |
| 0.37 | Cn1cnc(S(=O)(=O)N(CCN(Cc2cncn2C)c2ccc(C#N)cc2)Cc2ccc(C#N)cc2)c1 |
| 0.35 | Cn1cncc1CN(CCN(CC1CCCCC1)S(=O)(=O)c1ccccn1)c1ccc(C#N)cn1 |
| 0.05 | Cn1cncc1CN(CCN(Cc1ccccc1)S(=O)(=O)c1cccs1)c1ccc(C#N)cc1 |
| 0.03 | Cn1cncc1CN(CCN(Cc1ccccc1)S(=O)(=O)c1cccc2cccnc12)c1ccc(C#N)cc1 |

target: Protein farnesyltransferase (Mus musculus, UniProt Q61239+Q8K2I1); assay: Inhibition of H-Ras farnesylation expressed in mouse NIH3T3 cells; assay type: functional, cell-based
Method in brief: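 Oncogenic H-Ras-transformed NIH3T3 cells were treated with a range of inhibitor concentrations. Detection used peroxidase-conjugated secondary antibodies and enhanced chemiluminescence. IC50 is the mean of three independent assays ± SD unless stated otherwise.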

| Compound | IC50 [µM] |
| --- | --- |
| Cn1cnc(S(=O)(=O)N(CCN(Cc2cncn2C)c2ccc(C#N)cc2)CC2CC2)c1 | > 10 |
| Cn1cnc(S(=O)(=O)N(CCN(Cc2cncn2C)c2ccc(C#N)cc2)CC2CCCCC2)c1 | 0.1 |
| CCCS(=O)(=O)N(CCN(Cc1cncn1C)c1ccc(C#N)cc1)Cc1ccccc1 | 0.07 |
| Cn1cnc(S(=O)(=O)N(CCN(Cc2cncn2C)c2ccc(C#N)cc2)Cc2cccs2)c1 | 0.4 |
| Cn1cnc(S(=O)(=O)N(CCN(Cc2cncn2C)c2ccc(C#N)cc2)Cc2ccc(-c3ccccc3)cc2)c1 | 5 |

Continued, values first:

| IC50 [µM] | Compound |
| --- | --- |
| > 10 | Cn1cnc(S(=O)(=O)N(CCN(Cc2cncn2C)c2ccc(C#N)cc2)Cc2ccc(C#N)cc2)c1 |
| 0.288 | Cn1cncc1CN(CCN(CC1CCCCC1)S(=O)(=O)c1ccccn1)c1ccc(C#N)cn1 |
| 0.5 | Cn1cncc1CN(CCN(Cc1ccccc1)S(=O)(=O)c1cccs1)c1ccc(C#N)cc1 |
| 0.6 | Cn1cncc1CN(CCN(Cc1ccccc1)S(=O)(=O)c1cccc2cccnc12)c1ccc(C#N)cc1 |

target: Geranylgeranyl transferase type 1 (Mus musculus, UniProt Q61239+Q8BUY9); assay: Inhibition of Rap1A geranylgeranylation expressed in mouse NIH3T3 cells; assay type: functional, cell-based
Method in brief: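 Oncogenic H-Ras-transformed NIH3T3 cells were treated with a range of inhibitor concentrations. […] Detection used peroxidase-conjugated secondary antibodies and enhanced chemiluminescence. IC50 is the mean of three independent assays ± SD unless stated otherwise.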

| Compound | IC50 [µM] |
| --- | --- |
| Cn1cnc(S(=O)(=O)N(CCN(Cc2cncn2C)c2ccc(C#N)cc2)CC2CC2)c1 | > 10 |
| Cn1cnc(S(=O)(=O)N(CCN(Cc2cncn2C)c2ccc(C#N)cc2)CC2CCCCC2)c1 | > 10 |
| CCCS(=O)(=O)N(CCN(Cc1cncn1C)c1ccc(C#N)cc1)Cc1ccccc1 | > 10 |
| Cn1cnc(S(=O)(=O)N(CCN(Cc2cncn2C)c2ccc(C#N)cc2)Cc2cccs2)c1 | > 10 |
| Cn1cnc(S(=O)(=O)N(CCN(Cc2cncn2C)c2ccc(C#N)cc2)Cc2ccc(-c3ccccc3)cc2)c1 | > 10 |

Further lines, results first:

| IC50 [µM] | Compound |
| --- | --- |
| > 10 | Cn1cnc(S(=O)(=O)N(CCN(Cc2cncn2C)c2ccc(C#N)cc2)Cc2ccc(C#N)cc2)c1 |
| 19 | Cn1cncc1CN(CCN(CC1CCCCC1)S(=O)(=O)c1ccccn1)c1ccc(C#N)cn1 |
| > 10 | Cn1cncc1CN(CCN(Cc1ccccc1)S(=O)(=O)c1cccs1)c1ccc(C#N)cc1 |
| > 10 | Cn1cncc1CN(CCN(Cc1ccccc1)S(=O)(=O)c1cccc2cccnc12)c1ccc(C#N)cc1 |

target: Geranylgeranyl transferase type I (Homo sapiens, UniProt P49354+P53609); assay: Inhibition of human geranylgeranyltransferase-1 assessed as incorporation of [3H]GGPP into H-Ras-CVLL; assay type: protein-complex assay; method in brief: as §1

| Compound | IC50 [µM] |
| --- | --- |
| Cn1cnc(S(=O)(=O)N(CCN(Cc2cncn2C)c2ccc(C#N)cc2)CC2CC2)c1 | > 10 |
| Cn1cnc(S(=O)(=O)N(Cc2ccccc2)[C@H]2CC[C@@H](N(Cc3cncn3C)c3ccc(C#N)cc3)C2)c1 (racemic) | > 10 |
| Cn1cnc(S(=O)(=O)N(CCN(Cc2cncn2C)c2ccc(C#N)cc2)CC2CCCCC2)c1 | 0.53 |
| Cn1cnc(S(=O)(=O)N(CCN(Cc2cncn2C)c2ccc(-c3ccccc3)cc2)Cc2ccccc2)c1 | 5 |
| Cn1cnc(S(=O)(=O)N(CCN(Cc2cncn2C)c2ccc(C(=O)OC(C)(C)C)cc2)Cc2ccccc2)c1 | 4.9 |
| Cn1cnc(S(=O)(=O)N(CCN(Cc2cncn2C)c2ccc(C#N)cc2)Cc2cccs2)c1 | 5.9 |
| Cn1cnc(S(=O)(=O)N(CCN(Cc2cncn2C)c2ccc(C#N)cc2)Cc2ccc(-c3ccccc3)cc2)c1 | 7.3 |

Continued, values first:

| IC50 [µM] | Compound |
| --- | --- |
| 6.5 | Cn1cnc(S(=O)(=O)N(CCN(Cc2cncn2C)c2ccc(C#N)cc2)Cc2ccc(C#N)cc2)c1 |
| 0.69 | Cn1cncc1CN(CCN(CC1CCCCC1)S(=O)(=O)c1ccccn1)c1ccc(C#N)cn1 |
| 10 | Cn1cncc1CN(CCN(Cc1ccccc1)S(=O)(=O)c1cccs1)c1ccc(C#N)cc1 |
| 10 | Cn1cncc1CN(CCN(Cc1ccccc1)S(=O)(=O)c1cccc2cccnc12)c1ccc(C#N)cc1 |

From ChEMBL document CHEMBL1255187, “Structure-based design and synthesis of potent, ethylenediamine-based, mammalian farnesyltransferase inhibitors as anticancer agents” (J Med Chem, 2010)
